# T cruzi growth-1: T. cruzi proliferation inhibition; T. cruzi beta-gal in NIH3T3, GalScreen luminescence, 90 h; inhibition, % at 8.34 µM; hit rate 5.9% among 77,000; AID 624255;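 active = mean inhibition above about 93%, with at least 55% of replicates each passing it, limit read from the data, passing the limit was not always enough; inconclusive = only one of those two conditions holds; inactive = neither condition holds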
# KDM4C inh: inhibitors of human demethylase GASC-1 KDM4C. Q9H3R0. GST-KDM4C 2-372, H3K9me3 peptide, LANCE TR-FRET. inhibition, % at 12.5 µM. hit rate 0.15% among 96,000;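 active = mean replicate inhibition above about 25%, with at least 55% of replicates also reaching it, limit read from the data, passing the limit was not always enough; inconclusive = only one of those two conditions met; inactive = neither condition met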
# Target sequence (Q9H3R0 2-372 limits assumed): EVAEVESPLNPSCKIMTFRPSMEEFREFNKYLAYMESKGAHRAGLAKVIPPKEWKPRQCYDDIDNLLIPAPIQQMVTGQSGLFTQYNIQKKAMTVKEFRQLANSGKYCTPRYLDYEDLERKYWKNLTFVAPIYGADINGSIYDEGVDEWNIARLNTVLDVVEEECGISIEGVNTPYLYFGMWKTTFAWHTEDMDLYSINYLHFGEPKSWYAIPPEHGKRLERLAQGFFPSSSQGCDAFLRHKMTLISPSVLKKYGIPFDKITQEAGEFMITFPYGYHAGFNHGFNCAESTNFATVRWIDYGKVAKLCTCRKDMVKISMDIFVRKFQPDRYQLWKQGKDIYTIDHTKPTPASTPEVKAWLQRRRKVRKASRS
#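 System: N-terminal GST-fused human GASC-1 (KDM4C) fragment, residues 2-372; amount: enzyme final amount 10 nM; incubation: reaction 30 min RT, detection step 1 h RT; medium: HEPES buffer, pH 7.5, plus ascorbate; technique: LANCE TR-FRET, Eu antibody, ULight-streptavidin, EDTA, ex 340 nm, em 618/671 nm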
# Pf Dd2 growth: blocks growth of Plasmodium falciparum Dd2 parasites; P. falciparum Dd2 growth, SYBR Green, 72 h; active compounds read low; activity change, % at 10 µM; hit rate 2.3% among 94,000; AID 1159554; in the data active = activity change below about -80%; inconclusive = no clear call, values can overlap the other calls
# IDH1 mut inh: blocks human IDH1 R132H reductase activity. diaphorase/resazurin fluorescence, 60 min. inhibition, % at 10 µM. hit rate 0.18% among 70,000; in the data active = inhibition above about 34%; inconclusive = no clear call, values can overlap the other calls; inactive = below about 11%;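 note: 0% = DMSO and 100% = no enzyme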
# T cruzi growth-2: inhibitors of T. cruzi proliferation. shares compounds with T cruzi growth-1. T. cruzi beta-gal in NIH3T3, GalScreen luminescence, 90 h. inhibition, % at 8.35 µM. hit rate 72% among 5,600;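 active = mean replicate inhibition above about 95% and at least 55% of replicates individually reaching it, limit read from the data; inconclusive = only one of the two criteria is met; inactive = neither criterion is met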
# T cruzi growth-3: Trypanosoma cruzi proliferation inhibition. shares compounds with T cruzi growth-1. T. cruzi beta-gal in NIH3T3, GalScreen luminescence, 90 h. inhibition, % at 2.09 µM. hit rate 21% among 5,600. AID 651740;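 active = mean inhibition above about 95%, with at least 55% of replicates also reaching it, limit read from the data; inconclusive = meets just one of the two conditions; inactive = meets neither condition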;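 note: plate controls were neutral control median for no effect and positive control median for full effect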
# 3T3 cytotox: kills mouse NIH/3T3 fibroblasts | shares compounds with T cruzi growth-1 | cytotoxicity (signal decrease), % at 8.35 µM | hit rate 14% among 5,600 | AID 651742 | NIH/3T3 viability, CellTiter-Glo ATP luminescence, 90 h;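 active = mean signal decrease across replicates above about 35% based on untreated-well scatter, with enough replicates individually passing, limit read from the data; inconclusive = no rule stated though some were filed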;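 note: 0% = median of neutral control wells and 100% = median of positive control wells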
# NIH3T3 tox 2: kills mouse NIH/3T3 fibroblasts; inhibition, % at 24.9 µM; NIH/3T3 viability, CellTiter-Glo ATP luminescence, 90 h; shares compounds with T cruzi growth-1; hit rate 56% among 5,600;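 active = mean loss of cell viability signal at or above a set limit, and enough replicates individually reaching it; inconclusive = meets only the mean limit or only the replicate share; inactive = meets neither condition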;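 note: 0% = median of neutral control wells and 100% = median of positive control wells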
# * hit, by the source's call; ? = inconclusive; · = not tested or not shown. Only some compounds are listed: those with a hit (about 5.9% of all), similar ones and a draw of the others.
SMILES,T cruzi growth-1,KDM4C inh,Pf Dd2 growth,IDH1 mut inh,T cruzi growth-2,T cruzi growth-3,3T3 cytotox,NIH3T3 tox 2
CNC[C@H]1Oc2cc(C#CCC3CCCC3)ccc2S(=O)(=O)N([C@H](C)CO)C[C@H]1C,?,-3,-69,0,98*,79,?,106*
Cc1cccc(NC(=O)CNS(=O)(=O)c2ccc(Br)cc2)c1,·,·,·,0,·,·,·,·
Fc1cccc(Cl)c1CN1CCN(CCCNc2ncnc3scc(-c4ccccc4)c23)CC1,·,·,·,-3,·,·,·,·
CN1c2ccc(Br)cc2[C@H]2[C@H](CCN2C(=O)C2CC2)[C@H]1CO,104*,5,2,·,81,29,18,-1
CO[C@H]1/C=C\O[C@@]2(C)Oc3c(C)c(O)c4c(O)c(c(/C=N\N5CCN(C)CC5)c(O)c4c3C2=O)NC(=O)/C(C)=C\C=C/C(C)[C@H](O)[C@@H](C)[C@@H](O)[C@@H](C)[C@@H](OC(C)=O)[C@@H]1C (stereo not given in full),·,·,·,2,·,·,·,·
Cc1ccc(S(=O)(=O)N2CC[C@@H]3[C@@H](CO)Nc4ccc(-c5ccccc5F)cc4[C@@H]32)cc1,116*,-3,-54,·,100*,103*,15,17
Cc1cc(I)cnc1NC(=O)COc1ccc([N+](=O)[O-])cc1,·,·,·,0,·,·,·,·
CC(C)CC#Cc1ccc2c(c1)O[C@@H](CN(C)Cc1ccccc1F)[C@@H](C)CN([C@@H](C)CO)S2(=O)=O,127*,-2,-33,0,92,112*,-1,105*
O=C(c1cccc(F)c1)N1CCCCN2[C@H](C1)[C@@H](c1ccc(-c3ccncc3)cc1)[C@@H]2CO,86,-1,-7,·,·,·,·,·
CCN(C[C@@H]1N[C@H](CO)[C@H]1c1ccc(C2=CCCC2)cc1)C(=O)c1ccncc1,93,-4,-52,·,·,·,·,·
C[C@H](CO)N1C[C@H](C)[C@H](CN(C)Cc2ccc(Oc3ccccc3)cc2)Oc2cc(-c3ccncc3)ccc2S1(=O)=O,124*,-1,-75,5,101*,104*,64*,64*
O=C(CCCCCCC(=O)Nc1ccccc1O)N/N=C/c1cc(O)ccc1Br,·,·,·,0,·,·,·,·
COc1ccc(S(=O)(=O)N(C)C[C@@H]2OCCCC[C@@H](C)Oc3ccc(NC(=O)C4CCCCC4)cc3C(=O)N([C@@H](C)CO)C[C@H]2C)cc1,106*,0,-69,1,107*,40,9,21
C[C@H](CO)N1C[C@H](C)[C@H](CN(C)C(=O)Nc2ccccc2)Oc2ncc(/C=C/c3ccccc3)cc2C1=O,97*,·,-69,3,98*,65,36*,90*
CC(C)C#Cc1ccc2c(c1)O[C@H](CN(C)C(=O)c1ccccc1)[C@@H](C)CN([C@H](C)CO)S2(=O)=O,115*,2,-65,0,105*,61,0,30*
N#C[C@@H]1[C@H](c2ccc(C#CC3CC3)cc2)[C@@H](CO)N1S(=O)(=O)c1ccccc1,?,0,-70,·,103*,109*,8,-4
O=C(O)CC(c1ccc(F)cc1)c1ccco1 (stereo not given),·,·,·,0,·,·,·,·
C[C@H]1CN([C@@H](C)CO)C(=O)c2cc(NS(=O)(=O)c3ccc(F)cc3)ccc2O[C@@H]1CN(C)Cc1ccc(Cl)c(Cl)c1,?,2,-7,0,101*,73,25,98*
N#C[C@H]1[C@@H](c2ccc(C#CC3CCCCC3)cc2)[C@H](CO)N1C(=O)Cc1ccccn1,100*,-1,-34,·,101*,104*,-33,81*
CCCNC(=O)[C@H]1[C@H](CO)[C@H]2Cn3c(ccc(C4=CCCC4)c3=O)[C@H]2N1C(=O)c1cnccn1,99*,2,-4,·,33,-7,5,7
C[C@@H]1CN([C@@H](C)CO)C(=O)c2cc(NS(=O)(=O)c3ccc(Cl)cc3)ccc2O[C@@H](C)CCCCO[C@@H]1CN(C)S(=O)(=O)c1ccccc1,83,1,-65,1,·,·,·,·
O=C(NCCN1CCCCC1)[C@H]1N[C@H]2c3ccc(-c4ccncc4)c(=O)n3C[C@H]2[C@@H]1CO,102*,-2,-1,·,-43,-1,-5,-21
Cc1ccccc1S(=O)(=O)N1CCCCN2[C@H](C1)[C@H](c1ccc(C#CCN(C)C)cc1)[C@@H]2CO,98*,5,-16,·,110*,47,22,83*
CCCC#Cc1ccc([C@@H]2[C@H](CO)N3CCCCN(CC4CC4)C[C@@H]23)cc1,70,1,-62,·,·,·,·,·
COc1ccc2c3c([nH]c2c1)[C@@H](CO)N(Cc1nccs1)CC31CN(Cc2nccs2)C1,·,-1,-37,·,·,·,·,·
SMILES,T cruzi growth-1,KDM4C inh,Pf Dd2 growth,IDH1 mut inh,T cruzi growth-2,T cruzi growth-3,3T3 cytotox,NIH3T3 tox 2
O=C(NC1CCCC1)N1CCCCN2[C@@H](CO)[C@H](c3ccc(-c4ccccc4)cc3)[C@@H]2C1,113*,-1,1,·,95*,43,3,95*
O=C(Nc1cc(Cl)cc(Cl)c1)N[C@H]1CC[C@@H](CCNS(=O)(=O)c2cccc(F)c2)O[C@@H]1CO,?,-2,6,0,100*,39,40*,81*
CC(C)C#Cc1ccc2c(c1)O[C@@H](CN(C)C(=O)c1cccc(F)c1)[C@@H](C)CN([C@H](C)CO)S2(=O)=O,105*,-1,-67,-5,102*,61,15,54*
COc1ccc(N(CC(=O)Nc2c(F)cccc2F)S(C)(=O)=O)cc1Cl,·,·,·,0,·,·,·,·
C[C@@H]1CN([C@@H](C)CO)S(=O)(=O)c2ccc(/C=C/c3ccccc3)cc2O[C@H]1CN(C)C(=O)c1ccc2c(c1)OCO2,118*,·,-87*,4,105*,85,42*,59*
N#Cc1c(NC(=O)CSc2n[nH]c(-c3ccc(Cl)cc3Cl)n2)sc2c1CCCC2,·,·,·,0,·,·,·,·
O=S(=O)(c1ccccc1F)N1CC[C@@H]2[C@@H](CO)Nc3ccc(-c4ccccc4F)cc3[C@@H]21,53,0,-12,·,·,·,·,·
C[C@@H]1CN([C@@H](C)CO)S(=O)(=O)c2ccc(C3=CCCC3)cc2O[C@H]1CN(C)CC1CCCC1,107*,0,-64,0,97*,82,41*,105*

# Screens: PubChem BioAssay, Broad Institute
